Measured values published in ChEMBL document CHEMBL3797202, “Novel Oxindole Sulfonamides and Sulfamides: EPZ031686, the First Orally Bioavailable Small Molecule SMYD3 Inhibitor” (ACS Med Chem Lett, 2016).

Assays:
[1] = Oral bioavailability in CD1 mouse at 5 mg/kg measured up to 24 hrs by LC-MS/MS analysis; assay type: ADME, organism-based; conditions: in vivo
How it was run: (§1)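 Male CD-1 mice received a single bolus: 1 mg/kg i.v., or 5 or 50 mg/kg p.o. Values are mean ± SD, n = 3. […] Bioavailability was determined separately for each oral dose.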

[2] = Cmax in CD1 mouse at 5 mg/kg, administered through oral gavage measured up to 24 hrs by LC-MS/MS analysis; assay type: ADME, organism-based; set-up: dose 5 mg/kg, route oral; conditions: in vivo; how it was run: as §1
[3] = Tmax in CD1 mouse at 5 mg/kg, administered through oral gavage by LC-MS/MS analysis; assay type: ADME, organism-based; conditions: in vivo; how it was run: as §1
[4] = AUC (0 to infinity) in CD1 mouse at 1 mg/kg, iv as bolus dose measured up to 24 hrs by LC-MS/MS analysis; assay type: ADME, organism-based; set-up: dose 1 mg/kg, route intravenous, time infinity; conditions: in vivo; how it was run: as §1
[5] = Terminal half life in CD1 mouse at 1 mg/kg, iv as bolus dose by LC-MS/MS analysis; assay type: ADME, organism-based; conditions: in vivo, read-out: beta t1/2 (converted); how it was run: as §1
[6] = molecular target: T1, Histone-lysine N-methyltransferase SMYD3 (Homo sapiens, UniProt Q9H7B4); test: Non-competitive inhibition of full length N-terminal His-tagged SMYD3 (1 to 428 residues) (unknown origin) expressed in Escherichia coli using varying N-terminal GST-tagged MEKK2 substrate and fixed SAM levels preincubated for 30 mins followed by substrate addition by filter plate assay
T1 sequence (Q9H7B4 whole entry): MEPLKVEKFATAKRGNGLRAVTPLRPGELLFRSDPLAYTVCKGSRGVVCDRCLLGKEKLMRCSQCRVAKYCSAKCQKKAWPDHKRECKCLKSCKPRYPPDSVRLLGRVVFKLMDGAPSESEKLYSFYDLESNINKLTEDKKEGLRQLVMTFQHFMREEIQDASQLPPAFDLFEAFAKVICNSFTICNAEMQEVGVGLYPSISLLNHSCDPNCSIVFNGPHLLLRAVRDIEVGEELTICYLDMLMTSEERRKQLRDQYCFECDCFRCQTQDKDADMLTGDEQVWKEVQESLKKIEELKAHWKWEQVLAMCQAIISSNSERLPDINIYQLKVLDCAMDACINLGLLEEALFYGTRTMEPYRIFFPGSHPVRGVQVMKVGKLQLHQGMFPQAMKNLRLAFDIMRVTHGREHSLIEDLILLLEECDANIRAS

[7] = AUC (0 to infinity) in CD1 mouse at 5 mg/kg, administered through oral gavage measured up to 24 hrs by LC-MS/MS analysis; assay type: ADME, organism-based; set-up: dose 5 mg/kg, time infinity, route oral; conditions: in vivo; how it was run: as §1
[8] = AUC (0 to last) in CD1 mouse at 1 mg/kg, iv as bolus dose measured up to 24 hrs by LC-MS/MS analysis; assay type: ADME, organism-based; set-up: dose 1 mg/kg, time 0 - last, route intravenous; conditions: in vivo; how it was run: as §1
[9] = Renal clearance in CD1 mouse at 1 mg/kg, iv as bolus dose measured up to 24 hrs by LC-MS/MS analysis; assay type: ADME, organism-based, Kidney; conditions: in vivo; how it was run: as §1
[10] = Efflux ratio of apparent permeability in human Caco2 cells at 10 uM incubated for 120 mins by LC-MS/MS analysis; assay type: ADME, cell-based; conditions: Caco-2
How it was run: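 Permeability in Caco-2 cells, measured apical-to-basolateral as P_app (×10⁻⁶ cm/s). An efflux ratio is reported as the index of active efflux. This is part of an in vitro ADME screen run before mouse PK studies.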

[11] = AUC (0 to infinity) in CD1 mouse at 50 mg/kg, administered through oral gavage measured up to 24 hrs by LC-MS/MS analysis; assay type: ADME, organism-based; set-up: dose 50 mg/kg, time infinity, route oral; conditions: in vivo; how it was run: as §1
[12] = AUC (0 to last) in CD1 mouse at 50 mg/kg, administered through oral gavage measured up to 24 hrs by LC-MS/MS analysis; assay type: ADME, organism-based; set-up: dose 50 mg/kg, route oral, time 0 - last; conditions: in vivo; how it was run: as §1
[13] = Volume of distribution at steady state in CD1 mouse at 1 mg/kg, iv as bolus dose measured up to 24 hrs by LC-MS/MS analysis; assay type: ADME, organism-based; conditions: in vivo, read-out: Vdss; how it was run: as §1
[14] = AUC (0 to last) in CD1 mouse at 5 mg/kg, administered through oral gavage measured up to 24 hrs by LC-MS/MS analysis; assay type: ADME, organism-based; set-up: dose 5 mg/kg, route oral, time 0 - last; conditions: in vivo; how it was run: as §1
[15] = Clearance in CD1 mouse at 1 mg/kg, iv as bolus dose measured up to 24 hrs by LC-MS/MS analysis; assay type: ADME, organism-based; conditions: in vivo; how it was run: as §1
[16] = Drug excretion in CD1 mouse urine at 1 mg/kg, iv as bolus dose after 24 hrs by LC-MS/MS analysis; assay type: ADME, organism-based; conditions: read-out: Drug excretion; how it was run: as §1
[17] = Cmax in CD1 mouse at 50 mg/kg, administered through oral gavage measured up to 24 hrs by LC-MS/MS analysis; assay type: ADME, organism-based; set-up: dose 50 mg/kg, route oral; conditions: in vivo; how it was run: as §1
[18] = Tmax in CD1 mouse at 50 mg/kg, administered through oral gavage by LC-MS/MS analysis; assay type: ADME, organism-based; conditions: in vivo; how it was run: as §1
[19] = molecular target: T1, Histone-lysine N-methyltransferase SMYD3; test: Inhibition of full length N-terminal His-tagged SMYD3 (1 to 428 residues) (unknown origin) expressed in Escherichia coli using N-terminal GST-tagged MEKK2 as substrate preincubated for 30 mins followed by substrate addition by scintillation proximity assay in presence of [3H]SAM
[20] = molecular target: T1, Histone-lysine N-methyltransferase SMYD3; test: Non-competitive inhibition of full length N-terminal His-tagged SMYD3 (1 to 428 residues) (unknown origin) expressed in Escherichia coli using fixed N-terminal GST-tagged MEKK2 substrate and varying SAM levels preincubated for 30 mins followed by substrate addition by filter plate assay
[21] = Terminal half life in CD1 mouse at 5 mg/kg, administered through oral gavage by LC-MS/MS analysis; assay type: ADME, organism-based; conditions: in vivo, read-out: beta t1/2 (converted); how it was run: as §1
[22] = Terminal half life in CD1 mouse at 50 mg/kg, administered through oral gavage by LC-MS/MS analysis; assay type: ADME, organism-based; conditions: in vivo, read-out: beta t1/2 (converted); how it was run: as §1

Q: For O=C1Cc2cc(C(=O)N[C@H]3C[C@H]4CC[C@@H](C3)N4S(=O)(=O)CC3CCN(CCCC(F)(F)F)CC3)c(Cl)cc2N1, which bioavailability [1] is on record?
A: 48%

Q: What about the Cmax [2] of the same compound?
A: 345 ng/mL

Q: And the Tmax [3]?
A: 0.89 h

Q: What about the AUC(0-inf) [4] of the same compound?
A: 616 ng·h/mL

Q: What about the half-life [5] of the same compound?
A: 1.7 h

Q: And the Ki [6]?
A: 1.1 nM

Q: And the AUC(0-inf) [7]?
A: 1480 ng·h/mL

Q: What about the AUC(0-t) at 24 h [8] of the same compound?
A: 603 ng·h/mL

Q: And the CL renal at 24 h [9]?
A: 5.3 mL/min/kg

Q: What about the efflux ratio at 2 h, 10 µM [10] of the same compound?
A: 41

Q: And the AUC(0-inf) [11]?
A: 21200 ng·h/mL

Q: And the AUC(0-t) at 24 h [12]?
A: 21200 ng·h/mL

Q: And the Vd [13]?
A: 2.3 L/kg

Q: And the AUC(0-t) at 24 h [14]?
A: 1280 ng·h/mL

Q: What about the clearance [15] of the same compound?
A: 27 mL/min/kg

Q: And the dose excreted at 24 h [16]?
A: 20%

Q: What about the Cmax [17] of the same compound?
A: 4690 ng/mL

Q: What about the Tmax [18] of the same compound?
A: 1.3 h

Q: And the IC50 [19]?
A: 3 nM

Q: And the Ki [20]?
A: 1.2 nM

Q: And the half-life [21]?
A: 2.7 h

Q: And the half-life [22]?
A: 2.2 h
